Test results reported in ChEMBL document CHEMBL1687794, “Phenotypic and biochemical comparison of the carbapenem-hydrolyzing activities of five plasmid-borne AmpC β-lactamases” (2010).
Converted amounts (≈) assume the structure as drawn.

Legend:
Escherichia coli [1] = test: Antimicrobial activity against OmpC/OmpF porin deficient Escherichia coli HB4 transformed with Escherichia coli ECB-1 plasmid carrying ACC-1 by agar dilution method; format: functional
Summary of the method: (§1)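 Agar dilution on Mueller-Hinton agar, inoculum 10^4 CFU per spot, interpreted per CLSI. Host is E. coli HB4, which lacks OmpC and OmpF, with or without a cloned ampC gene under the lacZ promoter. Panel: cefoxitin, cefuroxime, cefotaxime, ceftazidime, cefepime, imipenem, ertapenem, meropenem.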

Escherichia coli [2] = test: Antimicrobial activity against Escherichia coli TOP10 transformed with Escherichia coli ECB-1 plasmid carrying ACC-1 by agar dilution method; format: functional
Summary of the method: (§2)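 Agar dilution MICs on Mueller-Hinton agar, 10^4 CFU per spot, read by CLSI guidelines. Strains are wild-type E. coli TOP10, with or without a cloned ampC gene (native promoter removed, lacZ promoter-driven). Antibiotics tested: cefoxitin, cefuroxime, cefotaxime, ceftazidime, cefepime, imipenem, ertapenem, meropenem.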

Escherichia coli [3] = test: Antimicrobial activity against Escherichia coli TOP10 transformed with Enterobacter asburiae CIP 105006 plasmid carrying ACT-1 by agar dilution method; format: functional; summary of the method: as §2
Escherichia coli [4] = test: Antimicrobial activity against Escherichia coli TOP10 transformed with Escherichia coli EC-6 plasmid carrying AmpC-B2 by agar dilution method; format: functional; summary of the method: as §2
Escherichia coli [5] = test: Antimicrobial activity against OmpC/OmpF porin deficient Escherichia coli HB4 transformed with Escherichia coli pGLK-1 plasmid carrying FOX-1 by agar dilution method; format: functional; summary of the method: as §1
Escherichia coli [6] = test: Antimicrobial activity against OmpC/OmpF porin deficient Escherichia coli HB4 transformed with Escherichia coli DH10B plasmid carrying DHA-1 by agar dilution method; format: functional; summary of the method: as §1
Escherichia coli [7] = test: Antimicrobial activity against Escherichia coli TOP10 transformed with Escherichia coli DH10B plasmid carrying DHA-1 by agar dilution method; format: functional; summary of the method: as §2
Escherichia coli [8] = test: Antimicrobial activity against Escherichia coli TOP10 transformed with Escherichia coli ECB2 plasmid carrying CMY-2 by agar dilution method; format: functional; summary of the method: as §2
Escherichia coli [9] = test: Antimicrobial activity against OmpC/OmpF porin deficient Escherichia coli HB4 by agar dilution method; format: functional; summary of the method: as §1
Escherichia coli [10] = test: Antimicrobial activity against OmpC/OmpF porin deficient Escherichia coli HB4 transformed with Escherichia coli ECB2 plasmid carrying CMY-2 by agar dilution method; format: functional; summary of the method: as §1
Escherichia coli [11] = test: Antimicrobial activity against Escherichia coli TOP10 transformed with Escherichia coli pGLK-1 plasmid carrying FOX-1 by agar dilution method; format: functional; summary of the method: as §2
Escherichia coli [12] = test: Antimicrobial activity against OmpC/OmpF porin deficient Escherichia coli HB4 transformed with Escherichia coli EC-6 plasmid carrying AmpC-B2 by agar dilution method; format: functional; summary of the method: as §1
Escherichia coli [13] = test: Antimicrobial activity against OmpC/OmpF porin deficient Escherichia coli HB4 transformed with Enterobacter asburiae CIP 105006 plasmid carrying ACT-1 by agar dilution method; format: functional; summary of the method: as §1
Escherichia coli [14] = test: Antimicrobial activity against Escherichia coli TOP10 by agar dilution method
[15] = Activity of Beta-lactamase ACT-1
Summary of the method: (§3)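 Enzyme source: AmpC genes cloned without native promoter under lacZ control, expressed in E. coli TOP10, purified (FOX-1 by two Q-Sepharose steps, bis-Tris pH 6.8 then Tris-HCl pH 9). Hydrolysis monitored spectrophotometrically at 30°C in 100 mM sodium phosphate pH 7.0 with cephaloridine, ertapenem, imipenem or meropenem. kcat from initial rates at saturating substrate ([S] = 100 × Km).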

[16] = Ratio of Kcat to Km for Beta-lactamase ACT-1
Summary of the method: (§4)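 Purified TOP10-expressed AmpC enzymes, assayed spectrophotometrically at 30°C, 100 mM sodium phosphate pH 7.0. Cephaloridine Km and kcat from initial rates via Eadie-Hofstee linearization. For imipenem, Ki replaced Km, measured against cephaloridine as reporter substrate. kcat from initial rates at saturating substrate ([S] = 100 × Km) using undiluted enzyme extract. Efficiency taken as kcat/Km.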

[17] = Ratio of Kcat to Km for Beta-lactamase FOX-1; summary of the method: as §4
[18] = Activity of Beta-lactamase DHA-1; summary of the method: as §3
[19] = Activity of Beta-lactamase FOX-1; summary of the method: as §3
[20] = Ratio of Kcat to Km for Beta-lactamase AmpC-B2; summary of the method: as §4
[21] = Ratio of Kcat to Km for Beta-lactamase CMY-2; summary of the method: as §4
[22] = Ratio of Kcat to Km for Beta-lactamase ACC-1; summary of the method: as §4
[23] = Activity of Beta-lactamase CMY-2; summary of the method: as §3
[24] = Activity of Beta-lactamase ACC-1
Summary of the method: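 ACC-1 cloned without its native promoter behind the lacZ promoter, expressed in E. coli TOP10 and purified. Ki, Km and kcat measured by UV spectrophotometry at 30°C in 100 mM sodium phosphate pH 7.0. Cephaloridine Km/kcat from initial rates by Eadie-Hofstee analysis. Imipenem Ki measured against cephaloridine reporter substrate; kcat from initial rates at [S] = 100 × Km.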

[25] = Ratio of Kcat to Km for Beta-lactamase DHA-1; summary of the method: as §4
[26] = Activity of Beta-lactamase AmpC-B2; summary of the method: as §3

SMILES | MIC (Escherichia coli [1]) | MIC (Escherichia coli [2]) | MIC (Escherichia coli [3]) | MIC (Escherichia coli [4]) | MIC (Escherichia coli [5]) | MIC (Escherichia coli [6]) | MIC (Escherichia coli [7]) | MIC (Escherichia coli [8]) | MIC (Escherichia coli [9]) | MIC (Escherichia coli [10]) | MIC (Escherichia coli [11]) | MIC (Escherichia coli [12]) | MIC (Escherichia coli [13]) | MIC (Escherichia coli [14]) | also measured
CO/N=C(\C(=O)N[C@@H]1C(=O)N2C(C(=O)O)=C(COC(C)=O)CS[C@H]12)c1csc(N)n1 [CEFOTAXIME] | 4 mg/L (≈ 8.78 µM) | 1 mg/L (≈ 2.2 µM) | 64 mg/L (≈ 141 µM) | 0.5 mg/L (≈ 1.1 µM) | 32 mg/L (≈ 70.3 µM) | 128 mg/L (≈ 281 µM) | 8 mg/L (≈ 17.6 µM) | 128 mg/L (≈ 281 µM) | 4 mg/L (≈ 8.78 µM) | 256 mg/L (≈ 562 µM) | 16 mg/L (≈ 35.1 µM) | 4 mg/L (≈ 8.78 µM) | 64 mg/L (≈ 141 µM) | 0.06 mg/L (≈ 0.132 µM) | –
CO/N=C(\C(=O)N[C@@H]1C(=O)N2C(C(=O)[O-])=C(C[N+]3(C)CCCC3)CS[C@H]12)c1csc(N)n1 [CEFEPIME] | 4 mg/L (≈ 8.32 µM) | 0.125 mg/L (≈ 0.26 µM) | 0.25 mg/L (≈ 0.52 µM) | 0.06 mg/L (≈ 0.125 µM) | 8 mg/L (≈ 16.6 µM) | 2 mg/L (≈ 4.16 µM) | 0.064 mg/L (≈ 0.133 µM) | 1 mg/L (≈ 2.08 µM) | 1 mg/L (≈ 2.08 µM) | – | – | 1 mg/L (≈ 2.08 µM) | 4 mg/L (≈ 8.32 µM) | 0.06 mg/L (≈ 0.125 µM) | –
CO[C@@]1(NC(=O)Cc2cccs2)C(=O)N2C(C(=O)O)=C(COC(N)=O)CS[C@@H]21 [CEFOXITIN] | 256 mg/L (≈ 599 µM) | 2 mg/L (≈ 4.68 µM) | 512 mg/L (≈ 1200 µM) | 128 mg/L (≈ 299 µM) | > 512 mg/L | > 512 mg/L | 32 mg/L (≈ 74.9 µM) | 128 mg/L (≈ 299 µM) | 256 mg/L (≈ 599 µM) | > 512 mg/L | 512 mg/L (≈ 1200 µM) | 512 mg/L (≈ 1200 µM) | > 512 mg/L | 2 mg/L (≈ 4.68 µM) | –
CO/N=C(\C(=O)N[C@@H]1C(=O)N2C(C(=O)O)=C(COC(N)=O)CS[C@H]12)c1ccco1 [CEFUROXIME] | 128 mg/L (≈ 302 µM) | 1 mg/L (≈ 2.36 µM) | 512 mg/L (≈ 1210 µM) | 128 mg/L (≈ 302 µM) | > 512 mg/L | > 512 mg/L | 128 mg/L (≈ 302 µM) | 128 mg/L (≈ 302 µM) | 32 mg/L (≈ 75.4 µM) | > 512 mg/L | 256 mg/L (≈ 603 µM) | 512 mg/L (≈ 1210 µM) | > 512 mg/L | 1 mg/L (≈ 2.36 µM) | –
O=C(Cc1cccs1)N[C@@H]1C(=O)N2C(C(=O)[O-])=C(C[n+]3ccccc3)CS[C@H]12 | – | – | – | – | – | – | – | – | – | – | – | – | – | – | Km [15]: 420 µM; kcat [15]: 481 s⁻¹; kcat/Km [16]: 1.14e+06 M⁻¹ s⁻¹; kcat/Km [17]: 360000 M⁻¹ s⁻¹; Km [18]: 330 µM; kcat [18]: 196 s⁻¹; Km [19]: 630 µM; kcat [19]: 228 s⁻¹; kcat/Km [20]: 250000 M⁻¹ s⁻¹; kcat/Km [21]: 3.3e+06 M⁻¹ s⁻¹; kcat/Km [22]: 330000 M⁻¹ s⁻¹; Km [23]: 125 µM; kcat [23]: 412 s⁻¹; Km [24]: 420 µM; kcat [24]: 140 s⁻¹; kcat/Km [25]: 595000 M⁻¹ s⁻¹; Km [26]: 950 µM; kcat [26]: 240 s⁻¹
